The source of these data is ChEMBL document CHEMBL1156875, “Anti-influenza drug discovery: structure-activity relationship and mechanistic insight into novel angelicin derivatives” (J Med Chem, 2010).

Data set [1] relates to Influenza B virus. The data set can be described thus: Antiviral activity against human influenza B virus B/TW/70325/05 in MDCK cells assessed as reduction of virus-induced cytopathic. As to conditions: B/TW/70325/05, MDCK. Format: functional, organism-based. Summed up:
(§1)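 MDCK cells (1.1 × 10^5 cells/mL in DMEM + 10% FBS) grown 24-30 h at 37 C to about 90% confluency. Virus (100 TCID50) premixed with serially diluted compound, adsorbed 1 h at 37 C. Overlay of serum-free DMEM with trypsin 2.5 μg/mL and 0.1% DMSO, then 72 h at 37 C. Formaldehyde fixation, crystal violet stain, A570. IC50 = 50% CPE reduction versus virus control. Triplicate, at least two runs.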
Background: Protection from cytopathic effect is a common read-out in antiviral testing.

The subject of data set [2] is Influenza B virus. Description: Antiviral activity against human influenza B virus B/TW/99/07 in MDCK cells assessed as reduction of virus-induced cytopathic. Format: functional, organism-based. As to conditions: B/TW/99/07, MDCK. Summed up:
as §1

In data set [3] the test system is Influenza A virus. The data set can be described thus: Antiviral activity against human influenza A virus A/TW/141/04 (H1N1) in MDCK cells assessed as reduction of virus-induced cytopathic effect. Format: functional, organism-based. Summed up:
as §1

The subject of data set [4] is Influenza B virus. Description: Antiviral activity against human influenza B virus B/TW/710/05 in MDCK cells assessed as reduction of virus-induced cytopathic. Format: functional, organism-based. As to conditions: B/TW/710/05, MDCK. Summed up: as §1
Data set [5] concerns Influenza A virus. Description: Antiviral activity against human influenza A virus A/WSN/33 (H1N1) in MDCK cells assessed as reduction of virus-induced cytopathic effect. Format: functional, organism-based. As to conditions: A/WSN/1933(H1N1). Summed up:
as §1

The test system of data set [6] is Influenza A virus. Description: Antiviral activity against human influenza A virus A/TW/3446/04 (H3N2) in MDCK cells assessed as reduction of virus-induced cytopathic effect. Format: functional, organism-based. Summed up: as §1
Data set [7] relates to Influenza A virus. The data set can be described thus: Antiviral activity against human influenza A virus A/WSN/33 (H1N1) assessed as inhibition of guinea pig red blood cells at 25 uM by hemagglutinination inhibition assay. Format: functional, organism-based. As to conditions: A/WSN/1933(H1N1). Summed up:
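Hemagglutination inhibition format: A/WSN/33 attachment to guinea pig red blood cells tested with compound at 25 μM.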

The subject of data set [8] is Influenza A virus. The data set can be described thus: Antiviral activity against human influenza A virus A/WSN/33 (H1N1) in MDCK cells assessed as reduction of plaque formation at 20 nM. Format: functional, A/WSN/1933(H1N1). Also on record: scale not given: the % may be the effect or the level left. Summed up: (§2)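 Six-well MDCK monolayers (5.5 × 10^5 cells/well, overnight) infected with about 125 PFU/well of A/WSN/33 with or without compound, adsorbed 1 h at 37 C, then washed with HBSS. Agarose 0.3% overlay in trypsin-containing serum-free medium carrying the same compound level, 48 h at 37 C, 5% CO2. Fixed, crystal violet stained, plaques counted relative to virus control.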

Data set [9] concerns Influenza A virus. The data set can be described thus: Antiviral activity against human influenza A virus A/WSN/33 (H1N1) in MDCK cells assessed as reduction of M1 protein by immunofluorescence microscopic analysis. Format: functional, organism-based. As to conditions: A/WSN/1933(H1N1). Summed up:
(§3)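 Influenza-infected MDCK cells examined by immunofluorescence microscopy with anti-dsRNA, anti-NP and anti-M1 antibodies to visualise viral RNA and proteins.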

The subject of data set [10] is Influenza A virus. Description: Antiviral activity against human influenza A virus A/WSN/33 (H1N1) in MDCK cells assessed as reduction of plaque formation at 100 nM. Format: functional, organism-based. As to conditions: A/WSN/1933(H1N1). Summed up: as §2
The subject of data set [11] is Influenza A virus. The data set can be described thus: Antiviral activity against human influenza A virus A/WSN/33 (H1N1) in MDCK cells assessed as prevention of progeny formation up to 4 hrs by time-of-addition study. Format: functional, organism-based. As to conditions: A/WSN/1933(H1N1). Summed up: (§4)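 MDCK (2.4 × 10^5 cells/well, six-well) infected at MOI 0.001 on ice for 1 h, washed, fresh medium set as 0 h pi. Compound at 1 μM present only during −1 to 0, 0-2, 2-4, 4-6 or 6-8 h, then washed off. Incubated in fresh medium to 12 h pi; supernatant virus yield titrated by plaque assay.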

Data set [12] deals with Influenza A virus. Description: Antiviral activity against human influenza A virus A/WSN/33 (H1N1) in MDCK cells assessed as reduction of dsRNA by immunofluorescence microscopic analysis. Format: functional, organism-based. As to conditions: A/WSN/1933(H1N1). Summed up:
as §3

Data set [13] deals with Influenza A virus. The data set can be described thus: Antiviral activity against human influenza A virus A/WSN/33 (H1N1) in MDCK cells assessed as prevention of progeny formation after 4 to 8 hrs by time-of-addition study. Format: functional, organism-based. As to conditions: A/WSN/1933(H1N1). Summed up:
as §4

Data set [14] concerns Influenza A virus. The data set can be described thus: Antiviral activity against human influenza A virus A/WSN/33 (H1N1) in MDCK cells assessed as reduction of NP protein by immunofluorescence microscopic analysis. As to conditions: A/WSN/1933(H1N1). Format: functional, organism-based. Summed up:
as §3

Data set [15] can be described thus: Cytotoxicity against MDCK cells after 72 hrs. Format: cell-based, Canis lupus familiaris. As to conditions: dog. Summed up: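 Uninfected MDCK monolayers (seeded at 1.1 × 10^5 cells/mL, grown 24-30 h to about 90% confluency) exposed to graded compound concentrations for 72 h at 37 C. Read by formaldehyde fixation, 0.1% crystal violet staining and absorbance at 570 nm. CC50 = concentration reducing viability to 50% of control. Triplicate, repeated at least twice.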

Molecules are shown by their SMILES. Activity calls are given as the source filed them. The rule behind the calls is not given here.

In general, IC50 refers to the concentration at which inhibition is half-maximal. Take `CC(=O)N[C@H]1[C@H]([C@H](O)[C@H](O)CO)OC(C(=O)O)=C[C@@H]1NC(=N)N` [ZANAMIVIR]: the half-inhibitory concentration (IC50) in [1] was determined as 20 nM; in data set [2], 100 nM; in [3], 350 nM; in [4] it was 30 nM; in data set [5], 60 nM; in data set [6], 30 nM.

In general, CC50 refers to the concentration giving 50% cytotoxicity. As for `Cc1cc(=O)oc2c1ccc1oc(C(=O)c3cccs3)c(-c3ccccc3)c12`, the half-inhibitory concentration (IC50) worked out at 90 nM in data set [1]; 40 nM in [2]; 90 nM in data set [3]; 90 nM in data set [4]; 70 nM in [5]; 150 nM in data set [6]. The outcome in [7] and in [13] was inactive. In addition, the Activity in [8] was 50%. Further, the outcome in [9], in [10], in [11], in data set [12] and in data set [14] was Active. The molecule further yielded a CC50 at 72 h in data set [15] of more than 25000 nM.

Turning to `Cc1cc(=O)oc2c1ccc1oc(C(=O)c3ccccc3)c(-c3cccc4ccccc34)c12`, the concentration for half-maximal inhibition (IC50) in data set [5] is 880 nM. In data set [15], this molecule yielded a 50% cytotoxic concentration (CC50) at 72 h of more than 25000 nM.

With `O=C(c1ccccc1)c1oc2ccc3ccc(=O)oc3c2c1-c1ccccc1`, in data set [5], the IC50 turned out to be 17600 nM. Besides, the CC50 at 72 h in [15] is more than 25000 nM.
